This is an account of results in ChEMBL document CHEMBL4385642, “Optimization and biological evaluation of nicotinamide derivatives as Aurora kinase inhibitors” (Bioorg Med Chem, 2019).

Active and inactive are the calls of the source. The calls are words filed in the database; no cut-off is given here.

In assay [1] the target is Aurora kinase B (Homo sapiens) (UniProt Q96GD4). Briefly: Inhibition of Aurora B (unknown origin) at 0.2 uM pre-incubated for 10 mins before FAM-labeled peptide substrate addition by mobility shift assay relative to control.
For assay [2], the target named is T1, Aurora kinase A (Homo sapiens) (UniProt O14965).
T1 sequence (whole entry): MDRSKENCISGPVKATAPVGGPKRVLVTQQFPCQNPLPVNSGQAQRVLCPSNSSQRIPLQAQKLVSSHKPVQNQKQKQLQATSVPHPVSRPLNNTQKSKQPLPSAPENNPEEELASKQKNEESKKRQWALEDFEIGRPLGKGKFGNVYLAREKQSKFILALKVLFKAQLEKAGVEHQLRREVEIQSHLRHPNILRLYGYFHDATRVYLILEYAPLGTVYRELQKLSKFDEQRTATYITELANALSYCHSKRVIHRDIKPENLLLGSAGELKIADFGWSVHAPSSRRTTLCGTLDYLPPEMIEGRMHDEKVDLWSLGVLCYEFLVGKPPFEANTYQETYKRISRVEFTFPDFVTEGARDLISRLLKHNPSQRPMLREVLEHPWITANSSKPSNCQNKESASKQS
Briefly: Inhibition of Aurora A (unknown origin) at 0.2 uM pre-incubated for 10 mins before FAM-labeled peptide substrate addition by mobility shift assay relative to control.

In assay [3] the test system is SW-620. Briefly: Cytotoxicity in human SW620 cells assessed as reduction in cell viability incubated for 72 hrs by MTT assay. Format: functional, cell-based. The settings on record: SW-620, 72 h. Summed up: (§1)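 Cells in DMEM or RPMI 1640 with 10% FBS and 1% penicillin/streptomycin were seeded at 6 × 10^3/well and grown 24 h at 37 °C, 5% CO2. They were exposed 72 h to graded compound concentrations (DMSO under 0.1%). MTT (5 mg/mL, 10 µL) was added for 4 h at 37 °C and formazan dissolved in DMSO. A492 was read against a 630 nm reference, and IC50 came from concentration–response curves.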
For orientation: Tetrazolium dyes change colour on reduction, which living cells bring about.

A further assay relates to HeLa. Briefly: Cytotoxicity in human HeLa cells assessed as reduction in cell viability incubated for 72 hrs by MTT assay. Format: functional, cell-based. In short, it runs like this:
as §1

Another assay deals with HT-29. Briefly: Cytotoxicity in human HT-29 cells assessed as reduction in cell viability incubated for 72 hrs by MTT assay. The settings on record: HT-29, 72 h. It counts as functional, cell-based. In short, it runs like this: as §1
Assay [4] relates to SW-620. Briefly: Induction of apoptosis in human SW620 cells at 3.33 ug/ml incubated for 36 hrs by IncuCyte live-cell imaging assay. Format: functional, cell-based. Summed up: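 Apoptosis kinetics by IncuCyte imaging: SW620 cells at 5 × 10^3/well were pre-grown 24 h at 37 °C, 5% CO2, then given compound (0.12–10.0 µg/mL) or 0.1% DMSO. Green-fluorescent apoptotic cells were counted on images taken with a 10× objective every 1 h over 48 h, in triplicate.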

Assay [5] deals with SW-620. Briefly: Antiproliferative activity against human SW620 cells assessed as effect on cell confluence level at 0.12 to 3.33 ug/ml incubated up to 84 hrs and measured every 1 hr by phase contrast microscopy. Format: functional, cell-based. In short, it runs like this: (§2)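 SW620 cells seeded at 5 × 10^3/well and grown 24 h at 37 °C, 5% CO2 inside the IncuCyte. Compounds were then added at 0.12–10.0 µg/mL, with 0.1% DMSO as vehicle control. Phase-contrast images were taken with a 10× objective every 1 h for 84 h. Confluence was scored from the images, in triplicate.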

Assay [6] deals with SW-620. Briefly: Antiproliferative activity against human SW620 cells assessed as effect on cell confluence level at 0.12 to 3.33 ug/ml incubated up to 84 hrs and measured every 1 hr by IncuCyte live-cell imaging assay. It counts as functional, cell-based. Summed up: as §2
Assay [7] relates to SW-620. Briefly: Antiproliferative activity against human SW620 cells assessed as cell confluence level at 10 ug/ml incubated up to 84 hrs and measured every 1 hr by IncuCyte live-cell imaging assay (reference value: 86.5%). Format: functional. In short, it runs like this: as §2
Assay [8] relates to SW-620. Briefly: Antiproliferative activity against human SW620 cells assessed as cell confluence level at 10 ug/ml incubated up to 84 hrs and measured every 1 hr by phase contrast microscopy (reference value: 86.5%). It counts as functional. Summed up: as §2
For a further assay, the system named is NCI-H1975. Briefly: Cytotoxicity in human NCI-H1975 cells assessed as reduction in cell viability incubated for 72 hrs by MTT assay. It counts as functional, cell-based. Particulars: NCI-H1975, 72 h. Summed up:
as §1

The test system of assay [9] is SW-620. Briefly: Cytotoxicity against human SW620 cells assessed as increase in dead cell number at 10 ug/ml incubated for 5 hrs by IncuCyte live-cell imaging assay. Format: functional, cell-based. Summed up:
(§3)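 Live-cell kinetic imaging of SW620 cells (5 × 10^3/well, 24 h pre-culture at 37 °C, 5% CO2) exposed to 0.12–10.0 µg/mL compound or 0.1% DMSO. Red-fluorescent cells were counted as dead cells, imaged with a 10× objective hourly for 84 h, in triplicate.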

Assay [10] relates to SW-620. Briefly: Cytotoxicity against human SW620 cells assessed as increase in dead cell number at 10 ug/ml incubated for 36 hrs by IncuCyte live-cell imaging assay. It counts as functional, cell-based. Summed up:
as §3

Aurora kinase B (Homo sapiens), sequence (Q96GD4 whole entry): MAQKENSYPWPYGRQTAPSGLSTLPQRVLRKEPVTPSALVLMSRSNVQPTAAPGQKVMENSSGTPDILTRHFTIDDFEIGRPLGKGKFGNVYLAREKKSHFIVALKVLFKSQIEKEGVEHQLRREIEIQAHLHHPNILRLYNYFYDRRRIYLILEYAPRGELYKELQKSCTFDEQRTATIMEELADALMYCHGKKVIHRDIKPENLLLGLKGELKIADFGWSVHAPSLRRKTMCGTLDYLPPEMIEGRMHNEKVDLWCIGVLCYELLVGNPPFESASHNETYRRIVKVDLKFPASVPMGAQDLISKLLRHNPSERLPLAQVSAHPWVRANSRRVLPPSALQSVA

Consider `COc1cc2nccc(Oc3ccc(NC(=O)c4cnc(Cl)cc4Nc4cccc5ccccc45)cc3)c2cc1OC`, for which the inhibition (in general, the relative decrease from the control value, in per cent) in [1] amounted to 46.3%; in assay [2], 59.9%.
Taken in the same sequence, the figures for `COc1cc2nccc(Oc3ccc(NC(=O)c4c(Nc5ccc(F)c(Br)c5)cc(C)nc4Cl)cc3F)c2cc1OC` were 17.7% and 0.6%.
The corresponding values for `COc1cc2nccc(Oc3ccc(NC(=O)c4cnc5ccc(Br)cc5c4Nc4ccc(F)c(Br)c4)cc3F)c2cc1OC` are 13.7% and 6.6%.
For `COc1cc2nccc(Oc3ccc(NC(=O)c4cccnc4Nc4ccc(F)c(Br)c4)cc3F)c2cc1OC`, in the assay on SW-620 [3], the IC50 – broadly, the concentration that gives 50% inhibition – worked out at 1.86 µM. Also, the inhibition in [1] stood at 40.7%; in [2] it was 48.4%.
The corresponding values for `COc1cc2nccc(Oc3ccc(NC(=O)c4cnc(Cl)cc4Nc4cccc(F)c4)cc3)c2cc1OC` are 5.1 µM, 49.6% and 48.6%.
The corresponding values for `COc1cc2nccc(Oc3ccc(NC(=O)c4cnc(Cl)cc4Nc4ccccc4Cl)cc3)c2cc1OC` are 3.6 µM, 57.1% and 68.3%.
On to `COc1cc2nccc(Oc3ccc(NC(=O)c4cnc(Cl)cc4Nc4ccc(F)cc4)cc3)c2cc1OC`, for which the IC50 in the assay with SW-620 [3] was 6.82 µM. The inhibition came to 51.6% in assay [1] and 47.1% in assay [2].
With `COc1cc2nccc(Oc3ccc(NC(=O)c4cnc(Cl)cc4Nc4ccc(F)c(Br)c4)cc3)c2cc1OC`, the IC50 is more than 20 µM in the assay on HeLa, more than 20 µM with HT-29, 1.33 µM in the assay on SW-620 [3] and 3.54 µM in the assay with NCI-H1975. The outcome in the assay with SW-620 [4], in the assay on SW-620 [5] and in the assay on SW-620 [6] was inactive. Also, the Activity in the assay on SW-620 [7] and with SW-620 [8] was 42.6% throughout. Besides, the figures for the inhibition in assay [1] and in assay [2] were 30.1% and 81.3%, respectively.
On to `COc1cc2nccc(Oc3ccc(NC(=O)c4cnc(Cl)cc4Nc4ccc(F)c(Br)c4)cc3F)c2cc1OC`, for which the IC50 was more than 20 µM in the assay on HeLa, more than 20 µM with HT-29, 0.61 µM in the assay with SW-620 [3] and 1.06 µM in the assay with NCI-H1975. For the same compound, the outcome in the assay on SW-620 [4], in the assay on SW-620 [5], with SW-620 [6], in the assay with SW-620 [7] and in the assay with SW-620 [8] was inactive. Besides, the result in the assay on SW-620 [9] and in the assay with SW-620 [10] was Active. Moreover, the inhibition in [1] was found to be 30.5%; in assay [2] it was 82.9%.
`COc1cc2nccc(Oc3ccc(NC(=O)c4c[nH]c(=O)cc4Nc4ccccc4)cc3)c2cc1OC`: the IC50 in the assay with SW-620 [3] amounted to 18.9 µM. Also, the inhibition in [1] was determined as 38.7%; in assay [2], 29.9%.
On to `COc1cc2nccc(Oc3ccc(NC(=O)c4cnc(Cl)cc4Nc4ccc(Br)cc4F)cc3)c2cc1OC`, for which the IC50 was more than 20 µM with HeLa, more than 20 µM with HT-29 and 2.45 µM with SW-620 [3]. Besides, the inhibition turned out to be 31.6% in [1] and 70% in [2].
`COc1cc2nccc(Oc3ccc(NC(=O)C4(C(=O)Nc5ccc(F)cc5)CC4)cc3)c2cc1OC` [CABOZANTINIB]: the IC50 was more than 20 µM in the assay with HeLa, 9.6 µM with HT-29, 3.37 µM in the assay on SW-620 [3] and 6.67 µM with NCI-H1975. The result with SW-620 [5] and with SW-620 [6] was inactive. The Activity in the assay on SW-620 [7] and in the assay with SW-620 [8] was 40.9% each time. Also, the inhibition in assay [1] is 38.3%.
Regarding `COc1cc2nccc(Oc3ccc(NC(=O)c4cnc(Cl)cc4Nc4ccccc4F)cc3)c2cc1OC`, in the assay on SW-620 [3], the concentration for half-maximal inhibition (IC50) was 8.1 µM. Moreover, the inhibition in [1] was determined as 50.1%; in [2], 51.5%.
In the case of `COc1cc2nccc(Oc3ccc(NC(=O)c4cnc(Cl)cc4Nc4ccc(Cl)cc4)cc3)c2cc1OC`, the IC50 with SW-620 [3] amounted to 2.38 µM. The inhibition in assay [1] turned out to be 38.5%; in assay [2] it was 51.9%.
Turning to `COc1cc2nccc(Oc3ccc(NC(=O)c4cnc(Cl)cc4Nc4ccccc4)cc3)c2cc1OC`, the IC50 in the assay on SW-620 [3] worked out at 1.92 µM. In addition, the inhibition in assay [1] came to 52.1%; in assay [2], 48.2%.
Turning to `COc1cc2nccc(Oc3ccc(NC(=O)c4cn(C)c(=O)cc4Nc4ccccc4)cc3)c2cc1OC`, the IC50 with SW-620 [3] is 4.43 µM. Further, the figures for the inhibition in assay [1] and in [2] were 31.1% and 40.9%, respectively.
On to `COc1cc2nccc(Oc3ccc(NC(=O)c4cnc(Cl)cc4Nc4ccccc4Br)cc3)c2cc1OC`, for which the IC50 with HeLa is more than 20 µM; with HT-29, more than 20 µM; in the assay on SW-620 [3] it was 6.9 µM; in the assay with NCI-H1975, 8 µM. The figures for the inhibition in assay [1] and in assay [2] were 56.1% and 78.2%, respectively.
As for `COc1cc2nccc(Oc3ccc(NC(=O)c4cnc(Cl)cc4Nc4cccc(Cl)c4)cc3)c2cc1OC`, the IC50 with SW-620 [3] was determined as 4.33 µM. Further, the inhibition in [1] is 31.9%; in assay [2], 55.1%.
